Data: ChEMBL document CHEMBL3414483, “New heterocyclic hybrids of pyrazole and its bioisosteres: design, synthesis and biological evaluation as dual acting antimalarial-antileishmanial agents” (Eur J Med Chem, 2015)
Converted amounts (≈) assume the structure as drawn. The source made the active and inactive calls. The rule behind the calls is not given here.

Assays:
Plasmodium berghei [1] = assay: Antimalarial activity against Plasmodium berghei str. ANKA infected in Swiss albino mouse assessed as parasitemia at 0.048 mmol/kg/day, po qd […] by microscopic analysis relative to control; type: functional
In short: (§1)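 Four-day suppressive test. Mice were infected iv on day 0 with 0.2 ml of 2 × 10^7 P. berghei ANKA-parasitized erythrocytes from a donor mouse, diluted in saline. From 2 h post-infection they were dosed orally at 0.048 mmol/kg/day for days 0–3, five mice per group. The vehicle was 7% Tween and 3% ethanol in water. On day 4, Giemsa smears were scored over 5 fields of about 100 RBC each. Suppression was calculated relative to the vehicle group, taken as 100%.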

Plasmodium berghei [2] = assay: Antimalarial activity against Plasmodium berghei str. ANKA infected in Swiss albino mouse assessed as supression of parasitemia at 0.048 mmol/kg/day, po qd for 3 days by microscopic analysis relative to control; type: functional; in short: as §1
Plasmodium berghei [3] = assay: Antimalarial activity against Plasmodium berghei str. ANKA infected in Swiss albino mouse assessed as survival at 0.048 mmol/kg/day, po qd for 3 days by microscopic analysis relative to control; type: functional
In short: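 P. berghei ANKA infected mice, 4-day suppressive test. Day 0: 0.2 ml of 2 x 10^7 parasitized erythrocytes given i.v. (donor blood, 20-30% parasitemia, diluted in saline). Oral dosing at 0.048 mmol/kg/day from 2 h post-infection, then days 1-3 at 24 h intervals. Vehicle 7% Tween, 3% ethanol in water. Five mice/group. Survival time recorded per mouse; mean compared with vehicle group.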

Leishmania aethiopica [4] = assay: Antileishmanial activity against promastigote stage of Leishmania aethiopica after 24 hrs by alamar blue staining-based […]; type: functional, organism-based
In short: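 L. aethiopica promastigotes, 3 × 10^6 per well, given compounds from DMSO stocks in three-fold dilutions at 10 to 0.04 µg/ml (final DMSO ≤0.1%), in duplicate, at room temperature (21 ± 1 °C). Alamar blue (resazurin) was added after 24 h and absorbance read 48 h later at 540 and 630 nm. Negative control was parasites, medium and DMSO.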

Leishmania aethiopica [5] = assay: Antileishmanial activity against amastigote stage of Leishmania aethiopica after 72 hrs by resazurin staining-based fluorescence assay; type: functional, organism-based
In short: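 Axenic L. aethiopica amastigotes (50 µl of 2 × 10^7 cells/ml) exposed to serial dilutions at final 0.04–10 µg/ml for 72 h at 31 °C, humidified, 5% CO₂. Resazurin was added at 68 h and fluorescence read at 72 h (ex 530/em 590 nm). EC50 from sigmoidal dose–response fits, mean ± SD of triplicate experiments run in duplicate. Controls were medium alone and 1% DMSO.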

Plasmodium falciparum = assay: Antiplasmodial activity against chloroquine-resistant Plasmodium falciparum RKL9 infected in human RBC assessed as effect on schizont maturation after 24 hrs by Geimsa staining-based assay; type: functional, organism-based; details: RKL9, 24 h
In short: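 P. falciparum RKL9 in continuous culture in human B(+) RBC, parasitemia adjusted to 1-1.5%, RPMI 1640 with 10% AB(+) serum. Two-fold serial dilutions, compounds in ethanol (final ≤0.5%), 24 h at 37 °C, duplicate wells. Schizonts per 100 asexual parasites counted on Giemsa smears; % schizont maturation inhibition = (1 − Nt/Nc) × 100.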

Mus musculus [6] = assay: Toxicity in mouse assessed as change in weight at 25 to 300 mg/kg, po measured for 3 days; type: organism-based; parameters: dose 25-300 mg/kg, route oral; details: in vivo, 72 h
In short: (§2)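 Male mice (26-32 g), six per group, fasted overnight and weighed. Compounds given orally as suspension in 1% gum acacia at 25, 50, 100, 200 and 300 mg/kg/day; vehicle control at up to 1 ml/100 g. Mortality recorded after 24 h; weight and deaths followed over 3 days post-dosing.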

Mus musculus [7] = assay: Toxicity in mouse assessed as death at 25 to 300 mg/kg, po measured for 3 days; type: organism-based; parameters: dose 25-300 mg/kg, route oral; details: in vivo, 72 h; in short: as §2
[8] = Toxicity in po dosed mouse; type: organism-based; details: in vivo; in short: as §2
Mus musculus [9] = assay: Toxicity in mouse up to 100 mg/kg administered via parenteral route; type: organism-based; parameters: dose 100 mg/kg; details: in vivo
In short: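 Groups of six mice received intraperitoneal doses of 10, 25, 50, 75 and 100 mg/kg, with propylene glycol as the vehicle control.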

Row | SMILES | Activity (Plasmodium berghei [1]) [%] | Activity (Plasmodium berghei [2]) [%] | Survival (Plasmodium berghei [3]) [days] | IC50 (Leishmania aethiopica [4]) [µg/mL] | IC50 (Leishmania aethiopica [5]) [µg/mL] | IC50 (Plasmodium falciparum) [nM] | Activity (Mus musculus [6]) | Activity (Mus musculus [7]) | MTD [8] [mg/kg] | Activity (Mus musculus [9]) | Activity (Plasmodium berghei [3])
1 | Cc1ccc(-n2cc(/C=N/N=c3/scc(-c4ccc(Br)cc4)n3-c3ccccc3)c(-c3ccc([N+](=O)[O-])cc3)n2)cc1 | 22 | 74.42 | 12.12 | 3.11 (≈ 4.9 µM) | 1.78 (≈ 2.8 µM) | – | – | – | – | – | –
2 | CC(=O)N1N=C(c2ccccc2)CC1c1cn(-c2ccc(C)cc2)nc1-c1ccc(C)cc1 (stereo not drawn) | 18 | 79.07 | 10.08 | 3.05 (≈ 7.01 µM) | 2.31 (≈ 5.32 µM) | – | – | – | – | – | –
3 | Cc1ccc(-c2nn(-c3ccc(Br)cc3)cc2C2CC(c3ccccc3)=NN2)cc1 (stereo not drawn) | 28 | 67.44 | 7.88 | 2.01 (≈ 4.4 µM) | 1.88 (≈ 4.11 µM) | – | – | – | – | – | –
4 | Cc1ccc(-n2cc(/C=N/NC(=S)Nc3ccccc3)c(-c3ccc([N+](=O)[O-])cc3)n2)cc1 | 5 | 94.19 | 14 | 0.0241 (≈ 0.0528 µM) | 0.23 (≈ 0.504 µM) | 37.8 | Non-toxic | Non-toxic | 300 | Non-toxic | –
5 | CCN(CC)CCCC(C)Nc1ccnc2cc(Cl)ccc12.O=P(O)(O)O.O=P(O)(O)O (stereo not drawn) [CHLOROQUINE PHOSPHATE] | 0 | 100 | – | – | – | – | – | – | – | – | Active
6 | Cc1ccc(-n2cc(/C=N/N=C3/SCC(=O)N3c3ccccc3)c(-c3ccc([N+](=O)[O-])cc3)n2)cc1 | 3 | 96.51 | 16.62 | 0.0201 (≈ 0.0405 µM) | 0.28 (≈ 0.564 µM) | 40.2 | Non-toxic | Non-toxic | 300 | Non-toxic | –
7 | Cc1ccc(-c2nn(-c3ccc(C)cc3)cc2C2CC(c3ccccc3)=NN2c2ccccc2)cc1 (stereo not drawn) | 26 | 69.77 | 10.82 | 3.09 (≈ 6.59 µM) | 1.78 (≈ 3.8 µM) | – | – | – | – | – | –
8 | CC(=O)N(C1=NN(C(C)=O)C(c2cn(-c3ccc(C)cc3)nc2-c2ccc(C)cc2)S1)c1ccccc1 (stereo not drawn) | 14 | 83.72 | 12.22 | 0.862 (≈ 1.69 µM) | 0.82 (≈ 1.61 µM) | – | – | – | – | – | –
9 | CC(=O)N1N=C(c2ccccc2)CC1c1cn(-c2ccc(Br)cc2)nc1-c1ccc(C)cc1 (stereo not drawn) | 3 | 96.51 | 16.4 | 3.02 (≈ 6.05 µM) | 2.77 (≈ 5.55 µM) | 36.8 | Non-toxic | Non-toxic | 300 | Non-toxic | –
10 | Cc1ccc(-c2nn(-c3ccc(C)cc3)cc2C2CC(c3ccccc3)=NN2)cc1 (stereo not drawn) | 30 | 65.12 | 7.62 | 2.84 (≈ 7.25 µM) | 2.37 (≈ 6.04 µM) | – | – | – | – | – | –
11 | O=C1CS/C(=N/N=C/c2cn(-c3ccc(Br)cc3)nc2-c2ccc([N+](=O)[O-])cc2)N1c1ccccc1 | 2 | 97.67 | 16.44 | 0.0224 (≈ 0.0399 µM) | 0.19 (≈ 0.338 µM) | 39.2 | Non-toxic | Non-toxic | 300 | Non-toxic | –
12 | Cc1ccc(-c2nn(-c3ccc(C)cc3)cc2/C=C/C(=O)c2ccccc2)cc1 | 26 | 69.77 | 11.6 | 4 (≈ 10.6 µM) | 2.88 (≈ 7.61 µM) | – | – | – | – | – | –
13 | Cc1ccc(-c2nn(-c3ccc(C)cc3)cc2C=O)cc1 | 33 | 61.62 | 8.62 | 4.06 (≈ 14.7 µM) | 1.97 (≈ 7.13 µM) | – | – | – | – | – | –
14 | Cc1ccc(-c2nn(-c3ccc(Br)cc3)cc2C=O)cc1 | 30 | 65.11 | 8.4 | 3.11 (≈ 9.12 µM) | 1.82 (≈ 5.33 µM) | – | – | – | – | – | –
15 | CCC(=O)N1N=C(c2ccccc2)CC1c1cn(-c2ccc(Br)cc2)nc1-c1ccc([N+](=O)[O-])cc1 (stereo not drawn) | 34 | 60.47 | 6.82 | 2.12 (≈ 3.9 µM) | 1.83 (≈ 3.36 µM) | – | – | – | – | – | –
